Screens as filed in PubChem.
A selection: hits, their analogues and other compounds. The true share with any hit is near 1.9%.
Rin1 Abl inh = inhibitors of Rin1-Abl protein binding, primary screen, biochemical, TR-FRET | Tyrosine-protein kinase ABL1 (Homo sapiens) + Ras and Rab interactor 1 (Homo sapiens), … | inhibition, % at 7.35 µM | hit rate 0.4% among 360,000 | AID 588664, 2011; in the data active means inhibition above about 5%, passing the limit was not always enough
MBD2 inh = inhibitors of MBD2 binding to methylated DNA, primary screen, biochemical, TR-FRET, DNA-binding domain, human; MBD2 binding to methylated oligonucleotide; inhibition, % at 4.4 µM; AID 686964, 2013; Methyl-CpG-binding domain protein 2 (Homo sapiens), Q9UBB5; hit rate 0.31% among 370,000; in the data active means inhibition above about 13%
UHRF1 binding = UHRF1 methylated DNA binding inhibitors, primary screen, counter-screen for MBD2 inhibitor project, biochemical, TR-FRET, human UHRF1, single concentration | E3 ubiquitin-protein ligase UHRF1 (Homo sapiens), Q96T88 | UHRF1 binding to methylated oligo | inhibition, % at 4.4 µM | hit rate 0.75% among 370,000; in the data active means inhibition above about 21%;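 further: UHRF1 SRA domain binding a hemimethylated CpG hairpin DNA probe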
Target sequence (Q96T88 whole entry, looked up, the tested form may be a part): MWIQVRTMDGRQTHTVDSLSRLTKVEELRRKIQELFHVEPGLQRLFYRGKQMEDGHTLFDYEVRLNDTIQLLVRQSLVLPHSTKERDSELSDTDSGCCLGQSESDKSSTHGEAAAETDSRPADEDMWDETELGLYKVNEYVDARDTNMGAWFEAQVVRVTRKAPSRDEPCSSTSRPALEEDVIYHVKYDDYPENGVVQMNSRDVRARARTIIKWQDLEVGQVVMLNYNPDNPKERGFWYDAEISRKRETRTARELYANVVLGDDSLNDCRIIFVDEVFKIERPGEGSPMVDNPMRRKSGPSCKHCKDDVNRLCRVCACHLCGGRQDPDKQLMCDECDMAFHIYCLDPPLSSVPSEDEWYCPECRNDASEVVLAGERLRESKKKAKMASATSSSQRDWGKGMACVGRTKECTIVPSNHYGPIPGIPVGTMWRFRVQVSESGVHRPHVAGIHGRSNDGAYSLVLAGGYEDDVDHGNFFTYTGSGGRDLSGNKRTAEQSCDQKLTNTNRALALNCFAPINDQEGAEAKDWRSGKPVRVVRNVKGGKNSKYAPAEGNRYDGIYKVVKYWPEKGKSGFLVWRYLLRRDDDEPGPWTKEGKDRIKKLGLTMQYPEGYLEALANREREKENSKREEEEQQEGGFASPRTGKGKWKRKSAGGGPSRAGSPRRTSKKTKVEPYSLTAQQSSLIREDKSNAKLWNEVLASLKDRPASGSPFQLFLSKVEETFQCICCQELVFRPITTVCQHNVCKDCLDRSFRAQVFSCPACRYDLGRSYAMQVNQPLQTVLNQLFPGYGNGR
TDP2 absorb = human TDP2 enzyme inhibitors, primary screen, biochemical, epi absorbance, recombinant enzyme. T5PNP hydrolysis, p-nitrophenol absorbance 415 nm. inhibition, % at 12.8 µM. hit rate 0.34% among 370,000;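 active means inhibition above the mean of all tested compounds plus 3 SD, set per campaign, cut at about 25% in these data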
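Incubation: 2 h at 37 °C; Test system: recombinant human TDP2; Quantity: enzyme 120 nM; Read-out basis: percent inhibition; Medium: 50 mM Tris-HCl pH 7.5 with Mg2+, KCl, DTT, BSA; Repeats: single replicate; Compound: 12.8 µM single point, 1% DMSO; Signal: epi absorbance; Reagent: 5 mM T5PNP chromogenic substrate; Benchmarks: no-enzyme high, DMSO-plus-enzyme low.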
LEDGF integ inh = blockers of LEDGF/p75-dependent integrase strand transfer – biochemical, TR-FRET, high throughput, primary screen; HIV-1 integrase (with human LEDGF/p75); AID 743269, 2014; hit rate 0.64% among 370,000; TR-FRET IN-LEDGF/p75 DNA integration, Eu/Cy5; inhibition, % at 3.7 µM;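 active means inhibition above the screen-wide mean plus 3 SD, cut at about 13% in these data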;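 further: signal is the Cy5 over europium emission ratio at 671 and 618 nm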
IN multimer act = HIV-1 IN multimer formation enhancers, counter-screen for LEDGF/p75 integration inhibitor project, biochemical, TR-FRET; TR-FRET HIV-1 integrase multimerization; shares compounds with LEDGF integ inh; activation, % at 7.7 µM; AID 1053131, 2014; hit rate 17% among 2,000; in the data active means activation above about 8.9%
TRFRET interf = TR-FRET optical interference artefacts, confirmation, artefact control for LEDGF/p75-dependent integration inhibitor project, biochemical, HIV-1 IN multimerization | TR-FRET optical interference counterscreen | 2,000 tested, under 10 active | shares compounds with LEDGF integ inh | inhibition, % at 7.7 µM;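 active means inhibition above the mean over all tested compounds plus 3 SD, which no compound reached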
LEDGF integ conf = inhibitors of HIV-1 IN-LEDGF/p75 DNA integration, confirmation, biochemical, TR-FRET; shares compounds with LEDGF integ inh; TR-FRET LEDGF/p75-dependent HIV-1 integration; inhibition, % at 3.7 µM; hit rate 36% among 2,000; in the data active means inhibition above about 14%
Large screens that a line does not name were inactive (follow-up assays come after a bar, where shown).

COC(=O)[C@]12C[C@H](CC(=O)NCCC(C)C)C(=O)N(Cc3ccc(Cl)cc3Cl)C1=C[C@H](C1CCCC1)O[C@@H]2C	none (no result: Rin1 Abl inh)
Cc1ccc(-c2csc(NS(=O)(=O)c3cccc(F)c3)n2)o1	LEDGF integ inh 15.8 | IN multimer act 9.0 | TRFRET interf inactive | LEDGF integ conf 15.2
CC(/C=N/n1c(-c2ccncc2)n[nH]c1=S)=C\c1ccco1	LEDGF integ inh 15.6 | IN multimer act inactive | TRFRET interf inactive | LEDGF integ conf inactive
CCCCN1C(=O)/C(=C2\SC(N3CCCCC3)=NC2=O)c2ccccc21	none
COc1ccc(/C=N/NC(=O)CCN2CCN(c3ccccc3)CC2)c(OC)c1OC	none
CC(/C=N/n1c(-c2ccccc2)n[nH]c1=S)=C\c1ccco1	LEDGF integ inh 16.5 | IN multimer act inactive | TRFRET interf inactive | LEDGF integ conf inactive
Cc1cccc2nc(CSCc3ccco3)cn12	LEDGF integ inh 16.2 | IN multimer act inactive | TRFRET interf inactive | LEDGF integ conf inactive
CN(C)C(CNC(=O)c1ccc(S(=O)(=O)Nc2ccccc2F)cc1)c1ccco1 (configuration not stated)	none
CCOc1cc(C(=O)Nc2cccc3ncccc23)cc(OCC)c1OCC	LEDGF integ inh 15.5 | IN multimer act inactive | TRFRET interf inactive | LEDGF integ conf inactive
FC(F)(F)c1ccccc1CN1CCCc2nc(-c3ccc(Br)cc3)ccc21	none (no result: Rin1 Abl inh)
COc1ccccc1C(=O)N1CCC(Oc2cccnc2)CC1	none (no result: Rin1 Abl inh)
COC(=O)CSc1ncnc2c(C)csc12	LEDGF integ inh 45.0 | IN multimer act inactive | TRFRET interf inactive | LEDGF integ conf inactive
CC1=NN(c2ccccc2)C(=O)/C1=C/C=C/C=C/N(C)C	LEDGF integ inh 23 | IN multimer act 16 | TRFRET interf inactive | LEDGF integ conf inactive
CC(=O)CC[C@H]1CC[C@]2(CCCN(C(=O)c3ccccc3)C2)O1	none (no result: Rin1 Abl inh)
CCC(CC)C(=O)N(C)c1c(C)nc2c(OCc3ccc(C#N)cc3)cccn12	LEDGF integ inh 14.7 | IN multimer act inactive | TRFRET interf inactive | LEDGF integ conf inactive
CC1(C)CC(=O)C2=C(C1)OC1=C(C(=O)CC(C)(C)C1)C2c1ccc(O)cc1O	LEDGF integ inh 17 | IN multimer act inactive | TRFRET interf inactive | LEDGF integ conf inactive
COc1ccc(N(C(=O)c2snc(C(N)=O)c2N)C(C(=O)NC2CCCCC2)c2ccc(F)cc2)c(OC)c1 (configuration not stated)	none
Oc1ccc(/C=N/NC(=S)Nc2cccnc2)cc1O	LEDGF integ inh 21 | IN multimer act 18 | TRFRET interf inactive | LEDGF integ conf 34
Cc1c(CNCC(C)c2ccccc2)c(C(=O)O)c(C)n1Cc1ccccc1 (configuration not stated)	none
Cc1ccc(S(=O)(=O)/N=C(/Nc2cccc(O)c2)c2ccccc2)cc1	LEDGF integ inh 37 | IN multimer act inactive | TRFRET interf inactive | LEDGF integ conf inactive
C=CCN1CCN(C(c2ccccc2)c2nnnn2CCC(C)C)CC1 (configuration not stated)	LEDGF integ inh 56 | IN multimer act inactive | TRFRET interf inactive | LEDGF integ conf inactive
C=CCc1cc(/C=N/n2cnnc2)cc(OCC)c1O	none
COc1ccc(OC)c(/C=C/c2ccnc3ccccc23)c1	LEDGF integ inh 25 | IN multimer act inactive | TRFRET interf inactive | LEDGF integ conf inactive
C/C(=N/NC(=O)CN1CCN(Cc2ccccc2Cl)CC1)c1cccc(O)c1	none (no result: Rin1 Abl inh)
COc1ccc(N2CC(C(=O)N(CC(C)C)c3c(N)n(Cc4ccccc4)c(=O)[nH]c3=O)CC2=O)c(OC)c1 (configuration not stated)	none
CC(=O)c1c(C)[nH]c(C(=O)OCC(=O)Nc2cccnc2Cl)c1C	LEDGF integ inh 24.0 | IN multimer act inactive | TRFRET interf inactive | LEDGF integ conf inactive
O=C(Cc1nnc(NC(=O)c2ccccc2)s1)N/N=C\c1ccc(O)c(O)c1	LEDGF integ inh 16 | IN multimer act 35 | TRFRET interf inactive | LEDGF integ conf 50
CC1=C(C)CC(C(=O)Nc2nc(-c3ccc(C)cc3C)c(C)s2)C(C(=O)O)C1 (configuration not stated)	LEDGF integ inh 25 | IN multimer act inactive | TRFRET interf inactive | LEDGF integ conf inactive
CCCCCc1cccc2[nH]cc(-c3ccccc3)c12	none (no result: Rin1 Abl inh)
COC(=O)[C@]12C[C@H](CC(=O)NCC3CCCCC3)C(=O)N(Cc3ccc4c(c3)OCO4)C1=C[C@H](C(C)C)O[C@@H]2C1CC1	none (no result: Rin1 Abl inh)
Cc1nn(-c2ccccc2)c2sc(C(=O)N3CCN(C(c4ccccc4)c4ccc(Cl)cc4)CC3)cc12 (configuration not stated)	none (no result: Rin1 Abl inh)
O=C(OCc1cn(Cc2ccc(F)c(F)c2)nn1)N1CCOCC1	none (no result: Rin1 Abl inh)
O=C1CC(c2ccco2)CC(O)=C1C=Nc1cc(Cl)cc(Cl)c1 (configuration not stated)	UHRF1 binding 33, LEDGF integ inh 45 | IN multimer act inactive | TRFRET interf inactive | LEDGF integ conf inactive
C=CCc1cc(C=Nc2ccc(N3CCOCC3)cc2)cc(OCC)c1O	LEDGF integ inh 25 | IN multimer act inactive | TRFRET interf inactive | LEDGF integ conf inactive
Cc1ccc(OCc2nnc(SCC(=O)Nc3ccc(S(=O)(=O)Nc4cc(C)nc(C)n4)cc3)n2Cc2ccco2)cc1	none (no result: Rin1 Abl inh)
Cc1cccc(NC(=O)COC(=O)[C@@H]2CCCN2C(=O)c2cccs2)c1	LEDGF integ inh 27.5 | IN multimer act inactive | TRFRET interf inactive | LEDGF integ conf inactive
COCCOC(=O)C1=C(C)N(c2ccccc2)C(=S)NC1c1ccccc1C(F)(F)F (configuration not stated)	none
O=[N+]([O-])c1ccc(Cl)c2c1C1C=CCC1C(c1ccccn1)N2 (configuration not stated)	none
CCCCN1CC(COCc2ccccc2)Oc2cccc(Oc3ccc(OC)cc3)c2S1(=O)=O (configuration not stated)	none
Cc1cccc(NC(=O)CN2C(=O)N/C(=C\c3ccccc3OCc3ccc(C(=O)O)cc3)C2=O)c1	LEDGF integ inh 16.5 | IN multimer act inactive | TRFRET interf inactive | LEDGF integ conf inactive
